Screening results as filed in PubChem BioAssay.
CHO parental Ca: ATP-evoked calcium signal inhibitors, parental CHO, primary screen, counter-screen for OX1R antagonist project, cell-based, fluorescence, Fluo-8 calcium dye. parental CHO-K1, ATP-induced calcium, Fluo-8 fluorescence. inhibition, % at 5.6 µM. 0.63% of 330,000 active. AID 463079, 2010;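 active = inhibition above that plate's mean sample inhibition plus 3 SD, cut at about 26% in these data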;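 also: 0% = ATP-challenged DMSO wells and 100% = DMSO wells without ATP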
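Test system: untransfected parental CHO cell line. Compound: one dose, 5.6 µM nominal. Detection: intracellular calcium via Fluo-8 no-wash fluorescent dye. Measure: % inhibition. Benchmarks: ATP-challenged DMSO wells low, unchallenged DMSO wells high.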
TAAR1 antagonist: human TAAR1 antagonists, primary screen, Fluo-8 calcium fluorescence, CHO RD-HGA16 cells | 1.5% of 360,000 active | Trace amine-associated receptor 1 (Homo sapiens), Q96RJ0 | AID 624466, 2012 | antagonist | inhibition, % at 3 µM;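 active = inhibition above a per-plate cutoff, the mean inhibition of test compounds on that plate plus 3 SD, cut at about 49% in these data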;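 also: 0% = DMSO plus EC80 beta-PEA response and 100% = DMSO alone without agonist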
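Test system: hTAAR1-expressing CHO RD-HGA16 cells, Gα16-coupled; Probe or stimulus: EC80 β-phenethylamine stimulus; Compound dosing: single nominal final test compound concentration of 3 µM; Timing: 140 s kinetic read after compound, 140 s after agonist; Signal: Fluo-8 calcium-sensitive fluorescence; Measure: % inhibition of agonist calcium response; Controls: DMSO and EC80 PEA controls.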
TAAR1 agonist: human TAAR1 agonists, primary screen, Fluo-8 calcium fluorescence, CHO RD-HGA16 cells; vehicle wells 0%, saturating PEA agonist 100%; activation, % at 3 µM; 0.99% of 360,000 active; AID 624467, 2012;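 active = activation above the mean activation of all test compounds in the run plus 3 SD, cut at about 38% in these data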
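System: CHO-derived RD-HGA16 cells with stable Gα16 and human TAAR1 / Times: 17-24 h plating, Fluo-8 75 min 37 °C, 30 min RT / Technique: calcium-sensitive Fluo-8 signal, excitation 470-495, emission 515-575 nm / Measure: % activation relative to PEA EC100 response / Benchmarks: DMSO and PEA EC100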
OX1R antag-1: antagonists of human orexin 1 receptor (OX1R) | Orexin/Hypocretin receptor type 1 (Homo sapiens), O43613 | OX1R-expressing cells, FRET antagonist read-out | inhibition, % at 6.6 µM | 1.8% of 330,000 active; in the data active = inhibition mostly above about 38%, no sharp cut-off; inactive = mostly below about 40%;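 also: 0% = agonist challenge alone and 100% = reference antagonist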
Target sequence (O43613 whole entry, looked up): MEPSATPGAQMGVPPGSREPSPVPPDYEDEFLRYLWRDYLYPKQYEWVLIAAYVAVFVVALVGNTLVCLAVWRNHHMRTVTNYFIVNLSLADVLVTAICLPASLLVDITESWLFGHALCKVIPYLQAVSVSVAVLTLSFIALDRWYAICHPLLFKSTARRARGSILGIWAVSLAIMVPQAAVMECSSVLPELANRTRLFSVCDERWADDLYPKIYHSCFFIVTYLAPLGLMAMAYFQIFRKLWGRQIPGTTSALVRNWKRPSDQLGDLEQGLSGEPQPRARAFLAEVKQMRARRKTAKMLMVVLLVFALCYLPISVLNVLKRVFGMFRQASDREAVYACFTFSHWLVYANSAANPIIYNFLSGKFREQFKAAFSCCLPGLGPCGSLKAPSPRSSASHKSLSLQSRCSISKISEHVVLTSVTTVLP
GPR7 antag: GPR7 receptor antagonists, primary screen, cell-based, fluorescence, single concentration. Neuropeptides B/W receptor type 1 (Homo sapiens), P48145. GPR7-expressing cells, fluorescence antagonist assay. inhibition, % at 4.4 µM. 1.1% of 290,000 active. AID 1861, 2009; in the data active = inhibition above about 16%, passing the limit was not always enough;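 also: cells stimulated with the agonist NPW; 0% = agonist with vehicle and 100% = vehicle without agonist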
OX1R antag-2: OX1R (HCRTR1) antagonists, primary screen, fluorescence, CHO/OX1R cells, Fluo-8 calcium, orexin A; Orexin/Hypocretin receptor type 1 (Homo sapiens), O43613; Fluo-8 calcium fluorescence; inhibition, % at 5 µM; 0.43% of 330,000 active; AID 434989, 2010;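 active = inhibition above its plate's threshold, mean inhibition of all tested compounds on the plate plus 3 SD, cut at about 37% in these data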;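 also: 0% = orexin A challenge wells and 100% = SB-334867-A antagonist wells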
Active calls of the source: *; / = not tested or not shown. Shown are actives, neighbours in structure and some others; about 4.6% of the full set was active somewhere.

SMILES	CHO parental Ca	TAAR1 antagonist	TAAR1 agonist	OX1R antag-1	GPR7 antag	OX1R antag-2
COc1ccc(CN(C(=O)CSc2nnc(-c3ccccc3F)o2)c2ccc(F)cc2)cc1	26*	/	/	33	-22	7
O=[N+]([O-])c1ccc(N2CCN(c3ccccc3)CC2)nc1	-5	7	2	18	25	1
COc1cc(/C=C2/SC(=S)NC2=O)ccc1OS(=O)(=O)c1ccc(C)cc1	6	/	/	64*	5	10
CC1(C)CC(=O)c2c(O)cc(OCC(=O)Nc3ccc(S(N)(=O)=O)cc3)cc2O1	-8	-1	3	4	-4	-8
Cc1cc(C)c(NC(=O)CSc2nnc(Cc3cccn3C)n2-c2ccc(F)cc2)c(C)c1	-18	-27	5	60*	12	-8
CCCCC1Cc2[nH]c(=S)[nH]c(=O)c2C(C(C)C)O1 (stereo not drawn)	/	6	3	/	/	/
Cc1ccc(N(C(=O)c2snc(C(N)=O)c2N)C(C(=O)NC2CCCC2)c2ccco2)cc1 (stereo not drawn)	/	31	4	/	-21	/
O=C(O)c1cccc2c1C(=O)c1ccc(-c3ccc(F)cc3OCc3ccccc3)cc1S2(=O)=O	-15	/	/	0	/	-17
COc1ccc(Br)cc1CNCC1CCCO1 (stereo not drawn)	-3	2	0	-1	-2	-4
CSc1ccc(C(=O)NCC(=O)O)cc1[N+](=O)[O-]	-9	-6	1	53*	-17	-18
O=C(COc1ccccc1C(=O)O)NC1CCCc2ccccc21 (stereo not drawn)	-4	-4	1	12	14	-30
CCOc1ccc(N(C(C)C(=O)Nc2cccnc2)S(C)(=O)=O)cc1 (stereo not drawn)	-25	-18	2	3	-2	-9
COc1ccc(CCN2CC3=C(C2=O)C(c2ccccc2)NC(=O)N3C)cc1OC (stereo not drawn)	-13	0	8	11	11	-13
O=C(NNc1ccccc1[N+](=O)[O-])Nc1ccc(F)cc1	-15	15	42*	19	-2	-4
O=C(O)c1ccc(OCC(O)Cn2c3ccccc3c3ccccc32)cc1 (stereo not drawn)	38*	45	17	13	-5	32
FC(F)(F)c1cc(N2CCOCC2)nc(-c2ccccc2)n1	-9	-33	1	12	-3	-13
CCCC(=O)Nc1ccc(-c2csc(N/N=C\c3ccncc3)n2)cc1	-13	60*	15	3	5	-15
O=C(OC1CCCCC1)c1cc2ccccc2oc1=O	-10	3	6	13	1	-14
CC(OC(=O)c1ccc2ccccc2c1)C(=O)N(C)Cc1ccccc1 (stereo not drawn)	-24	18	10	38*	/	17
COc1ccc(S(=O)(=O)N(C)C[C@H]2Oc3c(NC(=O)Nc4ccccc4)cccc3C(=O)N([C@H](C)CO)C[C@@H]2C)cc1	/	57*	12	/	/	/
CC(C)[C@H](NC(=O)c1ccccc1)C(=O)OCC(=O)Nc1sccc1C(N)=O	-20	-17	6	26	/	13
CN1C(=O)NC(c2ccc(O)cc2)C2=C1CN(c1cccc3ccccc13)C2=O (stereo not drawn)	-12	-5	10	6	-1	-8
CCCCc1c(-c2ccccc2OC)ncn1CCc1ccccc1OC	/	28	48*	/	/	/
COc1ccc(CCNC2=CC(=O)N(c3ccc(F)cc3)C2=O)cc1	39*	-11	22	21	-4	-8
Cc1c(C(=O)O)cccc1-c1ccc(/C=N/Nc2ccc(Br)cc2)o1	-2	59*	23	22	1	6
SMILES	CHO parental Ca	TAAR1 antagonist	TAAR1 agonist	OX1R antag-1	GPR7 antag	OX1R antag-2
COC(=O)N/N=C/c1cc(OC)c(O)c([N+](=O)[O-])c1	-4	3	3	51*	-2	-18
Cc1onc(-c2c(Cl)cccc2Cl)c1/C(N)=N/OC(=O)C(C)(C)C	-18	1	11	3	-26	-16
Cc1cccc(NC(=O)c2sc3nc4c(c(-c5cccs5)c3c2N)CN(C)CC4)c1	-12	-8	3	76*	-2	-13
O=C(Cc1cccs1)Nc1cc(S(=O)(=O)N2CCCCC2)ccc1Cl	-31	-5	10	6	/	-19
CC1CCCCC1NC(=O)CCNS(=O)(=O)c1ccc2c(c1)CCC(=O)N2 (stereo not drawn)	-10	-29	0	5	6	-16
CN(C(=O)c1ccccc1)C(=O)c1ccccc1	/	2	2	/	/	/
NS(=O)(=O)c1ccc(NC(=O)COC(=O)CCNC(=O)NC23CC4CC(CC(C4)C2)C3)cc1	4	-2	1	5	17*	-6
COc1cccc(N=Nc2c(=O)[nH]n3c(C)cc(C)nc23)c1	-7	-19	0	64*	12	-13
C[C@@H]1COc2cccc(NC3CC3)c2S(=O)(=O)N1	/	0	0	/	/	/
COc1ccc(CCNC(=O)c2cccc(C(=O)NCCc3ccc(OC)cc3)n2)cc1	-26	54*	7	9	/	-24
O=C(Nc1cccc(Cl)c1)Nc1csc([N+](=O)[O-])c1	62*	28	5	50*	14	17
CCOc1cc(/C=C2\SC(=S)N(Nc3ccccc3)C2=O)ccc1O	33	60*	51*	18	0	19
Cc1ccc(NC(=O)c2ccc(Cl)cc2Cl)cc1O	-4	-12	3	14	-5	-17
CC(c1ccco1)N(C(=O)c1ccccc1NS(=O)(=O)c1cccc([N+](=O)[O-])c1)c1ccccn1 (stereo not drawn)	0	/	/	63*	-13	-31
S=C(NCCCc1cnc[nH]1)NCCCN(Cc1ccc(Cl)cc1)c1ccc(Br)cn1	/	38	38*	/	/	/
O=C(Nc1ccc(O)cc1)/C(=C\C=C\c1ccccc1)NC(=O)c1ccccc1	-8	50*	6	6	-5	-6
COc1cccc(Nc2cc(C)c3ccccc3n2)c1	-28	-15	-3	49*	-1	-30
COc1ccc(CCC(=O)Nc2ccc(Cl)c(S(=O)(=O)N3CCCC3)c2)cc1	53*	4	0	26	21*	36
S=C(NCCCc1cnc[nH]1)NCCCN(Cc1ccccc1)c1ccc(Br)cn1	/	30	22	/	/	/
Cc1cc(C)c(NC(=O)CNC(=O)Cc2sc(C)nc2-c2ccc(F)cc2)c(C)c1	-44	-11	1	13	/	-46
Clc1ccc(-n2ncc3c(NCC4CCCO4)ncnc32)cc1 (stereo not drawn)	-6	53*	10	12	4	-12
CCCCn1c(NC(=O)c2ccccc2Cl)c(C#N)c2nc3ccccc3nc21	-4	38	5	59*	9	16
